NSD2 inh – inhibitors of human histone methyltransferase NSD2; inhibition, % at 12.5 µM; NSD2 peptide methylation, AlphaScreen, 120 min; AID 743445; O96028; 310,000 tested, 0.54% active; in the data active = inhibition above about 50%
ARNT-TACC3 inh – disrupts binding between human ARNT and TACC3; 390,000 tested, 0.66% active; AlphaScreen His-ARNT PAS-B/GST-TACC3 binding, luminescence; TACC3 fragment carries E629A point mutation; Q9Y6A5; inhibition, % at 9.99 µM;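 active = mean inhibition of replicates at least 50% and at least half of replicates each reaching 50%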
Xi reactivation – reactivates the inactive X chromosome in mouse fibroblasts. 360,000 tested, 0.055% active. XiGFP mouse fibroblasts, % GFP-positive cells imaging, 3 d; cells co-treated with 5-aza-dC sensitizer; scaled so ellipticine positive control = 100%. activation, % at 7.58 µM;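 active = mean normalized replicate activation at least 10% and every replicate at or above 10%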
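System: SV40-immortalized XiGFP fibroblast cells, line 68-5-11 / Incubation: 3-day compound exposure, then 15 min fixation at room temperature / Compound: single concentration per compound, delivered by pin transfer / Buffer or medium: DMEM plus 5-aza-dC sensitizer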
SR-BI DiI-HDL act – SR-BI HDL lipid transfer activation | CHO ldlA[mSR-BI] cells, DiI-HDL uptake fluorescence, 3 h; 100 = double the neutral-control signal | activation, % at 12.5 µM | 320,000 tested, 0.096% active;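 active = mean replicate activation of at least 60% and every replicate at or above 60%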
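Assay system: CHO ldlA[mSR-BI] cells, LDL receptor-null, SR-BI overexpressing; medium: Ham's F12 with 0.5% BSA, HEPES 25 mM, pH 7.4; also added: DiI-HDL 10 µg/mL; timing: 3 h uptake period with compound, 37 °C; signal: DiI fluorescence, bottom read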
SR-BI DiI inh – inhibitors of mouse SR-BI mediated HDL lipid uptake; ldlA[mSR-BI] CHO cells, DiI-HDL uptake fluorescence, 3 h; inhibition, % at 12.5 µM; 320,000 tested, 0.96% active; AID 488896;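 active = mean replicate inhibition of at least 70% and a set share of replicates each scoring 70 or more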
Target sequence (Q61009 whole entry, looked up): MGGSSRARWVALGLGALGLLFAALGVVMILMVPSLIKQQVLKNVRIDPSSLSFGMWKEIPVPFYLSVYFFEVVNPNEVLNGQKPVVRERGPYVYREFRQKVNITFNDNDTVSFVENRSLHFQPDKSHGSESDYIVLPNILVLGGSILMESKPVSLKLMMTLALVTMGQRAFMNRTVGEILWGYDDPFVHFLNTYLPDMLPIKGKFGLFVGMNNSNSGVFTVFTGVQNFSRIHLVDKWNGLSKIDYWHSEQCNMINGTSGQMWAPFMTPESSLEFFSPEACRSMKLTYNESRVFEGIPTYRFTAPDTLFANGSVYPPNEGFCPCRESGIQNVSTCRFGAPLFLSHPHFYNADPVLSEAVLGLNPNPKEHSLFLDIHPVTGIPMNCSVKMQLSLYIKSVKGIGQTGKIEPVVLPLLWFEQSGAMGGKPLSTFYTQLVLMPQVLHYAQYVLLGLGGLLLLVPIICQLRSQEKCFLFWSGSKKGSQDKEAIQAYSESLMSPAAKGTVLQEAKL
HGIII-sPLA2 inh – Inhibits HGIII-sPLA2 liposome hydrolysis, primary screen; QFRET BODIPY PC-A2 liposome hydrolysis, fluorescence; inhibition, % at 12.2 µM; 370,000 tested, 0.56% active;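 active = inhibition above mean plus 3 SD of compounds lying within the high and low control bounds, cut at about 19% in these data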
sPLA2 confirm – human GIII-sPLA2 inhibition, confirmation. shares compounds with HGIII-sPLA2 inh. recombinant hGIII-sPLA2, BODIPY PC-A2 QFRET fluorescence. inhibition, % at 12.2 µM. 2,000 tested, 34% active;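 active = mean inhibition across triplicates above the hit cutoff set in the earlier primary screen, cut at about 19% in these data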
535nm interf – 535nm fluorescence interference, HGIII-sPLA2 counter-screen; shares compounds with HGIII-sPLA2 inh; BODIPY FL product fluorescence interference, QFRET; inhibition, % at 12.2 µM; 2,000 tested, 8.5% active; AID 743282;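 active = average inhibition above the solvent-only control mean plus 3 SD, cut at about 6% in these data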
BODIPY interf DR – counter-screen for HGIII-sPLA2 inhibitors: 535nm fluorescence interference, dose response; shares compounds with HGIII-sPLA2 inh; BODIPY FL product fluorescence interference, cell-free; IC50, µM; 240 tested, under 10 active; AID 743455;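 active = IC50 at or below 10 µM; inactive = IC50 above 10 µM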
Hits are given with their value; i = inactive; ? = inconclusive; nt = not tested or not shown. Rows were chosen to be rich in hits. Some 2% of all compounds tested hit in one or more screens of this group.

SMILES | NSD2 inh | ARNT-TACC3 inh | Xi reactivation | SR-BI DiI-HDL act | SR-BI DiI inh | HGIII-sPLA2 inh | sPLA2 confirm | 535nm interf | others
CCCCCC1CCC(c2n[nH]c(=S)n2C)CC1 (configuration not stated) | i | i | i | i | i | 20 | 26 | i
CO[C@H]1CN(C)C(=O)c2ccc(NS(=O)(=O)c3cccc(Cl)c3)cc2OC[C@H](C)NC[C@H]1C | nt | i | i | nt | nt | nt | nt | nt
COc1ccc(C(=O)Nc2cccc(/C(C)=N\NC(=O)c3ccoc3C)c2)cc1OC | i | nt | i | i | ? | i | nt | nt
CCOC(=O)N1CCC(NC(=O)c2cc(C(=O)Nc3cccc(C(F)(F)F)c3)ccc2CO)CC1 | i | nt | i | i | i | i | nt | nt
CCC(C)NC(=S)N(Cc1cc2cc(C)ccc2n2nnnc12)CC(C)(C)NC(C)C (configuration not stated) | i | i | i | i | i | 21 | i | i
O=C1CC(SC(=Nc2ccccc2)Nc2ccccc2)C(=O)N1c1ccc(Cl)c(Cl)c1 (configuration not stated) | i | i | nt | i | i | i | nt | nt
Cc1ccc(/C=N/n2c(COc3ccccc3)n[nH]c2=S)o1 | i | i | i | i | i | 20 | 25 | i
Cc1cccc(OCC(=O)Nc2sc3c(c2C#N)CCC3)c1 | i | i | nt | i | i | 23 | i | i
Oc1ccccc1/C=N/n1c(COc2ccccc2)n[nH]c1=S | nt | i | i | i | i | 24 | i | i
N#Cc1ccc(OCC(=O)Nc2ccc(N3CCCC3)cc2)cc1 | i | i | i | i | i | 21 | i | i
CC(=O)Nc1ccc(-c2csc(NNC(=O)c3ccc(C)cc3)n2)cc1 | i | i | i | i | i | 30 | 23 | i
O=C(NNC(=O)c1cc2ccccc2cc1O)Nc1ccccc1F | i | nt | i | i | ? | i | nt | nt
N#CCCN(Cc1ccccc1)C(=O)Nc1ccc2c(c1)CCO2 | i | i | i | i | i | i | nt | nt
CC(C)(CO)CNc1ccn2nccc2n1 | i | nt | i | nt | nt | 22 | i | i
COc1ccc(C(C)=O)cc1COC(=O)CNC(=O)c1ccc(Cl)cc1 | i | i | i | i | i | i | nt | nt
CCCCN1C(=O)C(CC(=O)NC(c2ccccc2)c2ccccc2)CC(C(=O)N(CC)CC)=C1C (configuration not stated) | nt | nt | i | nt | nt | i | nt | nt
CC1CN(c2ccc([N+](=O)[O-])c(NCCOc3ccccc3)c2)CCN1 (configuration not stated) | i | nt | i | i | i | 39 | i | i
CC(OC(=O)c1nn(C)c(=O)c2ccccc12)C(=O)NC1CCCCC1C (configuration not stated) | i | i | i | i | i | 19 | i | i
CCc1ccc(NC(=O)NNC(=O)c2cc3ccccc3cc2O)cc1 | i | i | i | i | i | 27 | i | i
NC(=S)N/N=C1\CC(c2ccc3c(c2)OCCO3)Oc2ccc(F)cc21 (configuration not stated) | i | i | i | i | i | 21 | i | i
O=C1c2ccccc2C(=O)N1CN(C(=O)c1ccccc1[N+](=O)[O-])c1ccc(F)cc1 | i | i | i | i | i | i | nt | nt
CCCCn1nnc(NC(=S)NC(=O)c2cccs2)n1 | i | i | i | i | i | 23 | i | i
O=c1oc2ccccc2cc1-c1csc(NN=C2CCCC2)n1 | i | i | i | i | i | 20 | i | i
Cc1ccc(F)cc1NC(=S)NCCc1ccccc1 | i | nt | i | i | i | 22 | 20 | i
C[C@@H]1CN([C@@H](C)CO)C(=O)c2cc(NC(=O)Nc3ccc(C(F)(F)F)cc3)ccc2O[C@H]1CN(C)Cc1ccc(Oc2ccccc2)cc1 | nt | i | i | nt | nt | nt | nt | nt
SMILES | NSD2 inh | ARNT-TACC3 inh | Xi reactivation | SR-BI DiI-HDL act | SR-BI DiI inh | HGIII-sPLA2 inh | sPLA2 confirm | 535nm interf | others
CC(Nc1ccc(S(=O)(=O)N2CCN(C)CC2)cc1[N+](=O)[O-])c1ccccc1 (configuration not stated) | i | i | i | i | i | i | nt | nt
Cc1ccc(-c2nnc(Nc3ccc(CC(N)=O)cc3)c3ccccc23)cc1S(=O)(=O)NCC1CCCO1 (configuration not stated) | i | i | i | nt | nt | 19 | i | i
N#Cc1c2c(c[nH]c1=O)CCN2Cc1ccccc1 | i | i | nt | i | i | 20 | i | i
C[N+]1(CC2COC3(CCCCC3)O2)CCCC1 (configuration not stated) | i | nt | i | i | i | 24 | i | i
O=C(COC(=O)c1ccc(Cl)c(Cl)c1)NC1CCCC1 | i | i | i | i | i | i | nt | nt
Cc1n[nH]c(=S)n1/N=C/c1ccccc1OCc1ccc(Cl)cc1Cl | i | i | nt | i | i | 20 | i | i
CNC(=S)NN=C(C)c1ccc(OC)cc1O | i | i | i | i | i | 27 | 31 | i | BODIPY interf DR=i
COC(CNC(=O)c1ccc(N2CCc3ccccc32)c([N+](=O)[O-])c1)OC | i | i | nt | i | i | i | nt | nt
COc1cccc(-c2cc(C(=O)Nc3c(C)nn(Cc4ccccc4)c3C)no2)c1 | i | i | nt | nt | nt | nt | nt | nt
Oc1ccc(Nc2nc(-c3cccs3)cs2)cc1 | i | i | i | i | i | 23 | 23 | 9.7
CN(C)c1ccc(N=Nc2nccs2)cc1 | i | nt | i | nt | nt | 25 | 45 | 18
Cc1ccc(NC(=O)CSCC(=O)Nc2ccc(N3CCOCC3)c(Cl)c2)cc1 | i | i | nt | i | i | i | nt | nt
CCn1c(SCC(=O)N(C)C2CCS(=O)(=O)C2)nnc1-c1ccccc1 (configuration not stated) | i | i | i | i | i | i | nt | nt
COc1ccc2c(c1)OC[C@H]1[C@H]2N2C(=O)c3cc(F)ccc3NC(=O)[C@@]2(C)[C@H]1c1ccccc1 | nt | nt | i | i | i | 35 | i | i
CC1CCc2nc3ccccc3c(C(=O)OCC(=O)N(C)C3CCS(=O)(=O)C3)c2C1 (configuration not stated) | i | i | i | i | i | i | nt | nt
Cc1nc2sccn2c(=O)c1Cl | i | i | nt | i | i | i | nt | nt
COC(=O)c1nc(NNC(=O)c2ccccc2)sc1-c1ccccc1 | i | i | i | i | i | 30 | 30 | i
COc1ccc(-c2nc(-n3c(C)c(C(C)=O)c(C(C)=O)c3C)sc2C)cc1 | i | i | nt | i | i | i | nt | nt
Cc1cc(C)n(CC(O)COc2ccccc2[N+](=O)[O-])n1 (configuration not stated) | i | i | i | i | i | 22 | i | i
c1ccc(-c2nnc3sc(C4CCCCC4)nn23)cc1 | i | nt | nt | nt | nt | i | nt | nt

Source: PubChem BioAssay
